In the library only some 1.2% were active in any assay of this set; here they are far more common.
PERK inh: human PERK inhibition, primary cell-based screen; CHO PERK-DD fusion, SEAP luminescence translation reporter; Q9NZJ5; inhibition, % at 5.6 µM; hit rate 0.17% among 220,000;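 active = inhibition above the mean inhibition of all tested compounds plus 3 SD, set separately per screening campaign, cut at about 2.9% in these data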;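 note: PERK kinase domain activated by AP20187 dimerizer at 100 nM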
hK5 inh: kallikrein 5 (human) inhibition; Q9Y337; recombinant hK5, fluorogenic AMC substrate cleavage; inhibition, % at 5 µM; hit rate 0.59% among 210,000; AID 873;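 active = inhibition of 40% or more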
FXIa inh: blocks human coagulation factor XIa protease activity | P03951 | hit rate 0.14% among 220,000 | inhibition, % at 5 µM | purified FXIa, Boc-Glu-Ala-Arg-AMC fluorogenic substrate;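 active = inhibition of at least 40%; inactive = inhibition below 40%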;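 note: fluorescence of freed AMC excited at 355 nm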
Target sequence (P03951 19-387 limits assumed): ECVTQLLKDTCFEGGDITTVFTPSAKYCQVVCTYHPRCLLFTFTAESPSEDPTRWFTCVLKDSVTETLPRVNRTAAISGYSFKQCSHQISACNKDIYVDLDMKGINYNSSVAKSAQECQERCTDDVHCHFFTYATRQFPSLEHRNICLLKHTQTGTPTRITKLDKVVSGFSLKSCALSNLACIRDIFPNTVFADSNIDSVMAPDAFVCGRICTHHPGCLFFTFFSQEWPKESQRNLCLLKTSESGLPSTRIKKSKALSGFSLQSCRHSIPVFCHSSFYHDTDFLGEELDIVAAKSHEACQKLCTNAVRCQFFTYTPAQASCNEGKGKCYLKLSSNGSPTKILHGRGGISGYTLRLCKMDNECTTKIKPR
Target sequence (P03951 388-625 limits assumed): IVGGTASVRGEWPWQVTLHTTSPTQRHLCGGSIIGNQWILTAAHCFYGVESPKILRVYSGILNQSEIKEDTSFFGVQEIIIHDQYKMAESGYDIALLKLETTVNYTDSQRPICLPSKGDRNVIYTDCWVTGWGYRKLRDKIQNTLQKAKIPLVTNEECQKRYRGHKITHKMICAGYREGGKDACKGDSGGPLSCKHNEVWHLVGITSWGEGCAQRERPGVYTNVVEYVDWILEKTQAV
Thrombin inh: blocks human thrombin protease activity; P00734; alpha-thrombin, Boc-VPR-AMC fluorogenic substrate cleavage; inhibition, % at 5 µM; hit rate 0.26% among 220,000;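 active = inhibition at or above 40%; inactive = inhibition below 40%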
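System: human alpha-thrombin protein; Compound dosing: one concentration per compound, 5 µM, with 0.2% DMSO; Timing: reaction at room temperature; Technique: AMC fluorescence, 355/460 nm; Controls: enzyme without compound as high, wells lacking enzyme as low.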
FXIIa inh 1536: inhibitors of human coagulation factor XIIa | hit rate 0.3% among 220,000 | P00748 | purified FXIIa, Boc-QGR-AMC fluorogenic substrate, 2 h | AID 800 | inhibition, % at 5 µM; in the data active = inhibition above about 40%
Furin inhibitor: inhibitors of human furin; P09958; purified furin, fluorogenic substrate cleavage; inhibition, % at 20 µM or 30 µM; hit rate 0.061% among 220,000; AID 463115; in the data active = inhibition above about 25%
A number is an active result; . = inactive; / = no result shown.

SMILES	PERK inh	hK5 inh	FXIa inh	Thrombin inh	FXIIa inh 1536	Furin inhibitor
O=C(CSc1nnc(Cn2nnc(-c3ccccc3)n2)n1-c1ccccc1)Nc1ccccc1	.	.	.	.	.	.
O=C(CSc1ncccn1)n1c2c(c3ccccc31)CCCC2	.	77.0	.	.	.	.
CC1=C(C(N)=O)S(=O)(=O)c2ccccc21	3.1	.	.	.	.	.
Cc1ccc(C2=NNC3(CCOC(C)(C)C3)S2)cc1 (stereo not given)	.	.	.	.	.	.
OC(CNc1ccccc1)COc1ccc(OCC(O)CNc2ccccc2)cc1 (stereo not given)	.	58	.	.	.	.
CCOC(=O)C1(Cc2cccc(F)c2)CCN(C(=O)Cn2cnnn2)CC1	.	.	.	.	45	.
Cc1occc1C(=O)Nc1cccnc1	.	77.7	.	.	.	.
Cc1cc(N/N=C/c2ccc(O)cc2)nc(NS(=O)(=O)c2ccccc2)n1	.	47.0	.	.	.	.
CCOC(=O)c1c(C)n(C)c2ccc(OC)c(NC(=O)CCN3CCC(Cc4ccccc4)CC3)c12	.	.	51.8	.	.	.
CC(=O)N1CCC(N(CCN2CCOCC2)C(=S)Nc2cc(C)ccc2C)CC1	.	51.2	.	.	.	.
Cc1cccc(NC(=O)c2cnc3ccccn3c2=O)c1	3.1	.	.	.	.	.
CCCC(C)C(=O)Nc1ccc(F)c(Cl)c1 (stereo not given)	.	.	.	62	.	.
COc1cc(C(=O)NCC(=O)OCn2nnc3ccccc3c2=O)cc(OC)c1OC	.	.	40	.	.	.
CCOC(=O)c1c(NC(=O)CSc2nc3ccccc3s2)sc(C(C)=O)c1C	.	47	.	.	.	.
COC(=O)c1ccc(NC(=O)CSc2nc(C)cc(=O)[nH]2)cc1	.	.	.	.	.	.
CCOC(=O)N1CCC2(CC1)C(C#N)=C(N)Oc1c2c(C)nn1-c1cccc(Cl)c1	.	.	.	.	.	.
Cc1nnc(NC(=O)CSc2ncc(-c3ccccc3)[nH]2)s1	.	.	.	.	.	.
C=CCOc1ccccc1CN1CCCC(CCC(=O)N(C)CCc2ccccn2)C1 (stereo not given)	.	.	.	.	.	.
O=S(=O)(Cc1ccc(Cl)cc1)NCc1cccnc1	.	.	.	.	.	.
CCCCC(=O)NC(=S)NNC(=O)c1ccc(OC)cc1	.	/	.	.	.	.
COc1cccc(NC(=O)Nc2ccccc2SC)c1	.	.	.	.	101.7	.
COc1ccc(NS(=O)(=O)c2ccc(N3CC(O)=C(c4ccccc4)C3=N)cc2)cc1	.	.	.	.	.	.
CCOC(=O)c1ccc(Nc2nc(-c3cccnc3)nc3ccccc23)cc1	.	.	.	.	.	.
COc1ccc(C2c3c(-c4cc(Cl)c(C)cc4O)n[nH]c3C(=O)N2Cc2cccnc2)cc1OC (stereo not given)	.	.	.	57.4	.	.
Cc1ccc2cc(CCNC(=O)CC(C)C)c(=O)[nH]c2c1	.	.	.	.	.	.
SMILES	PERK inh	hK5 inh	FXIa inh	Thrombin inh	FXIIa inh 1536	Furin inhibitor
CCOC(=O)c1c(NC(=O)C(C)Sc2cccc[n+]2[O-])sc2c1CCN(Cc1ccccc1)C2 (stereo not given)	.	.	.	.	.	.
Cc1ccc(-c2c(C)sc(NC(=O)C3C4CCC(O4)C3C(=O)O)c2C(=O)OC(C)C)cc1 (stereo not given)	.	106.6	.	.	.	.
Cc1csc(NC(=O)CSc2nnc(Cn3c(=O)sc4ccccc43)n2-c2ccccc2)n1	.	.	.	.	.	.
O=C(CSc1nc(C2CC2)nc2ccccc12)N1c2ccccc2Sc2ccccc21	.	.	.	.	.	.
COc1ccccc1CNC(=O)c1csc2c1CCCC2	.	.	.	.	.	.
CCn1ncc(C2=NOC(C(=O)NCc3ccccc3)C2)c1C (stereo not given)	.	45.1	.	.	.	.
CC(C)=C(NC(=O)c1ccccc1)C(=O)Nc1cccc(C(=O)O)c1	.	.	.	.	.	.
Cc1ccc(-c2nc3sc(C#N)c(N)n3c(=O)c2C#N)cc1	.	.	.	.	.	.
COc1ccc(-n2nnnc2SCC(=O)c2ccc3c(c2)OCCO3)c(OC)c1	4.0	.	.	.	.	.
O=C(COC(=O)c1n[nH]c2ccccc12)Nc1cccc(S(=O)(=O)N2CCOCC2)c1	.	.	.	64.6	.	.
CCN(CC)S(=O)(=O)c1ccc2c(c1)c(=O)c(C(=O)NCc1cccs1)cn2C	.	.	.	63.6	.	.

Compound activity deposited in PubChem by several laboratories.
